Experimental data reported in ChEMBL document CHEMBL1926589, “2-Anilinonicotinyl linked 2-aminobenzothiazoles and [1,2,4]triazolo[1,5-b] [1,2,4]benzothiadiazine conjugates as potential mitochondrial apoptotic inducers” (Bioorg Med Chem, 2011).
Calls of active or inactive are those of the source. The calls are words filed in the database; no cut-off is given here.

What was measured:
[1] = Growth inhibition of human 502713 cells at 10 uM by sulforhodamine B assay; assay type: functional; conditions: read-out: GI
Outline: (§1)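 Single-dose 10 µM screen by sulforhodamine B assay, reported as percent inhibition of cell proliferation. Cells grown in medium with 10% heat-inactivated FBS at 37 °C, 5% CO2, and treated at about 70% confluence or in log phase. Compounds dissolved in DMSO; controls received vehicle (<0.5% v/v).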

HL-60 [2] = assay: Induction of apoptosis in human HL60 cells assessed as increase of reactive oxygen species level at 1 uM after 24 hrs using DCFH-DA fluorescent dye based flow cytometric analysis relative to control; assay type: functional
Outline: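 HL-60 cells (1 x 10^5 per 1.5 mL) treated 24 h, then loaded with 10 µM H2DCFDA for 30 min at 37 °C. Washed twice in PBS and read in FL-1 (530 nm). Percentage of DCF-positive cells determined; mean ± SD of three experiments.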

IMR-32 = assay: Growth inhibition of human IMR32 cells at 10 uM by sulforhodamine B assay; assay type: functional; conditions: read-out: GI; outline: as §1
SK-N-SH = assay: Growth inhibition of human SK-N-SH cells at 10 uM by sulforhodamine B assay; assay type: functional; conditions: read-out: GI; outline: as §1
HL-60 [3] = assay: Induction of apoptosis in human HL60 cells assessed as PARP cleavage at 1 uM after 24 hrs by Western blotting; assay type: functional, cell-based
Outline: (§2)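 HL-60 cells treated 24 h and lysed in RIPA buffer on ice; protein measured by Bradford against a BSA standard. 50 µg resolved by SDS-PAGE and transferred to PVDF, blocked in 5% milk/TBST, then primary antibodies 1:1000 for 2 h and HRP secondary 1:1000 for 1 h. ECL detection with β-actin as loading control; bands quantified by densitometry.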

HEp-2 = assay: Growth inhibition of human Hep2 cells at 10 uM by sulforhodamine B assay; assay type: functional; conditions: read-out: GI; outline: as §1
HL-60 [4] = assay: Cell cycle arrest in human HL60 cells assessed as accumulation at G1 phase at 1 uM after 24 hrs using propidium iodide staining by flow cytometry; assay type: functional, cell-based
Outline: (§3)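 HL-60 cells (1 x 10^5 per 1.5 mL) treated 24 h, then fixed in 70% cold ethanol at −20 °C overnight. RNase digestion (400 µg/ml) at 37 °C for 45 min, then propidium iodide (10 µg/ml) for 30 min. Flow cytometry on 10,000 events, FL2-A vs FL2-W, with doublet discrimination. Sub-G0 (hypodiploid) peak taken as apoptotic cells. Mean ± SD of three independent experiments.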

HL-60 [5] = assay: Cell cycle arrest in human HL60 cells assessed as accumulation at sub-G0 phase measuring DNA damage at 1 uM after 24 hrs using propidium iodide staining by flow cytometry (reference value: 1%); assay type: functional; outline: as §3
HL-60 [6] = assay: Inhibition of survivin expression in human HL60 cells at 1 uM after 24 hrs by Western blotting; assay type: functional, cell-based; outline: as §2
HeLa = assay: Induction of apoptosis in human HeLa cells assessed as DNA ladder formation at 10 uM after 24 hrs by agarose gel electrophoresis; assay type: functional, cell-based
Outline: (§4)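 Cells treated 24 h, then 2 x 10^6 cells lysed (Triton X-100 buffer, pH 8.0) with RNase at 37 °C for 90 min and proteinase-K at 50 °C for 1 h. DNA phenol/chloroform-extracted and ethanol-precipitated, then run on 1.8% agarose at 50 V for 1.5 h in TAE. Ladders viewed under UV.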

DU-145 = assay: Growth inhibition of human DU145 cells at 10 uM by sulforhodamine B assay; assay type: functional; conditions: read-out: GI; outline: as §1
HL-60 [7] = assay: Induction of apoptosis in human HL60 cells assessed as early apoptotic cells at 1 uM after 24 hrs using Annexin V-FITC and propidium iodide staining by flow cytometry relative to control; assay type: functional
Outline: (§5)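 HL-60 cells (1 x 10^5 per 1.5 mL) treated 24 h, washed twice in PBS and stained in binding buffer with annexin V-FITC and PI. Flow cytometry with FITC in FL-1 (530 nm) and PI in FL-2 (585 nm), using quadrant statistics: lower right taken as apoptotic, upper right as post-apoptotic necrotic. Representative of three independent experiments.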

SW-620 = assay: Growth inhibition of human SW620 cells at 10 uM by sulforhodamine B assay; assay type: functional; conditions: read-out: GI; outline: as §1
SiHa [8] = assay: Induction of apoptosis in human SiHa cells assessed as DNA ladder formation at 10 uM after 24 hrs by agarose gel electrophoresis; assay type: functional, cell-based; outline: as §4
HL-60 [9] = assay: Induction of apoptosis in human HL60 cells assessed as caspase9 activation using LEHD-AMC as substrate at 1 uM after 24 hrs by fluorimetry relative to control; assay type: functional
Outline: (§6)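 HL-60 cells (2 x 10^6) treated 24 h, washed and lysed. Caspase-3, -8 and -9 activities in lysates measured fluorometrically with a commercial caspase fluorescent assay kit. Two independent experiments, each in duplicate.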

HL-60 [10] = assay: Induction of apoptosis in human HL60 cells assessed as late apoptotic cells at 1 uM after 24 hrs using Annexin V-FITC and propidium iodide staining by flow cytometry relative to control; assay type: functional; outline: as §5
HL-60 [11] = assay: Induction of apoptosis in human HL60 cells assessed as DNA ladder formation at 10 uM after 24 hrs by agarose gel electrophoresis; assay type: functional, cell-based; outline: as §4
HL-60 [12] = assay: Cell cycle arrest in human HL60 cells assessed as accumulation at S phase at 1 uM after 24 hrs using propidium iodide staining by flow cytometry; assay type: functional, cell-based; outline: as §3
HL-60 [13] = assay: Induction of apoptosis in human HL60 cells assessed as caspase8 activation using IETD-AFC as substrate at 1 uM after 24 hrs by fluorimetry relative to control; assay type: functional; outline: as §6
HL-60 [14] = assay: Induction of apoptosis in human HL60 cells assessed as caspase3 activation using DEVD-AFC as substrate at 1 uM after 24 hrs by fluorimetry relative to control; assay type: functional; outline: as §6
[15] = Therapeutic ratio of IC50 for african green monkey CV1 cells to IC50 for human HL60 cells; assay type: ADME, cell-based, HL-60; conditions: CV1 cells and HL60 cells, read-out: Ratio IC50
HCT-15 = assay: Growth inhibition of human HCT15 cells at 10 uM by sulforhodamine B assay; assay type: functional; conditions: read-out: GI; outline: as §1
A549 = assay: Growth inhibition of human A549 cells at 10 uM by sulforhodamine B assay; assay type: functional; conditions: read-out: GI; outline: as §1
HL-60 [16] = assay: Inhibition of Bcl-2 expression in human HL60 cells at 1 uM after 24 hrs by Western blotting; assay type: functional, cell-based; outline: as §2
HL-60 [17] = assay: Inhibition of NF-kappaB expression in human HL60 cells at 1 uM after 24 hrs by Western blotting; assay type: functional, cell-based; outline: as §2
CV-1 = assay: Growth inhibition of african green monkey CV1 cells after 48 hrs by MTT assay; assay type: cell-based; conditions: Chlorocebus aethiops, CV-1, 48 h
SiHa [18] = assay: Growth inhibition of human SiHa cells at 10 uM by sulforhodamine B assay; assay type: functional; conditions: read-out: GI; outline: as §1
HL-60 [19] = assay: Growth inhibition of human HL60 cells after 48 hrs by MTT assay; assay type: functional, cell-based; conditions: HL-60, 48 h
HL-60 [20] = assay: Induction of apoptosis in human HL60 cells assessed as DNA ladder formation at 1 uM after 24 hrs by agarose gel electrophoresis; assay type: functional, cell-based; outline: as §4
HL-60 [21] = assay: Cell cycle arrest in human HL60 cells assessed as accumulation at G2/M phase at 1 uM after 24 hrs using propidium iodide staining by flow cytometry; assay type: functional, cell-based; outline: as §3
HL-60 [22] = assay: Induction of NO production in human HL60 cells at 1 uM after 24 hrs using DAF-2DA fluorescent dye based flow cytometric analysis; assay type: functional, cell-based
Outline: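 HL-60 cells (1 x 10^5 per 1.5 mL) preloaded 30 min with 10 µM DAF-2-DA before treatment. After 24 h exposure, cells were washed and read by flow cytometry in FL-1 as NO-positive population. Mean ± SD of three independent experiments.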

SiHa [23] = assay: Growth inhibition of human SiHa cells after 48 hrs by MTT assay; assay type: functional, cell-based
HL-60 [24] = assay: Induction of apoptosis in human HL60 cells assessed as non-viable necrotic cells at 1 uM after 24 hrs using Annexin V-FITC and propidium iodide staining by flow cytometry relative to control; assay type: functional; outline: as §5
OVCAR-5 = assay: Growth inhibition of human OVCAR5 cells at 10 uM by sulforhodamine B assay; assay type: functional; conditions: read-out: GI; outline: as §1
HL-60 [25] = assay: Induction of apoptosis in human HL60 cells assessed as decrease in mitochondrial membrane potential at 1 uM after 24 hrs using rhodamine 123 staining by flow cytometry; assay type: functional
Outline: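 HL-60 cells (1 x 10^5 per 1.5 mL) treated 24 h, then stained with rhodamine-123 (5 µg/mL final) for 1 h. Washed, and propidium iodide (5 µg/mL) added just before reading. FL-1 fluorescence from 10,000 events; percentage of low Rh-123 cells taken as loss of membrane potential. Mean ± SD, n=3.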

| SMILES | inhibition of growth at 10 µM [1] [%] | Activity (HL-60 [2]) | inhibition of growth at 10 µM (IMR-32) [%] | inhibition of growth at 10 µM (SK-N-SH) [%] | Activity (HL-60 [3]) | inhibition of growth at 10 µM (HEp-2) [%] | Activity (HL-60 [4]) | Activity (HL-60 [5]) [%] | Activity (HeLa) | inhibition of growth at 10 µM (DU-145) [%] | Activity (HL-60 [7]) [%] | inhibition of growth at 10 µM (SW-620) [%] | Activity (SiHa [8]) | Activity (HL-60 [9]) | Activity (HL-60 [10]) [%] | Activity (HL-60 [11]) | Activity (HL-60 [12]) | Activity (HL-60 [13]) | Activity (HL-60 [14]) | inhibition of growth at 10 µM (HCT-15) [%] | other results |
| --- | --- | --- | --- | --- | --- | --- | --- | --- | --- | --- | --- | --- | --- | --- | --- | --- | --- | --- | --- | --- | --- |
| CN1c2ccccc2S(=O)(=O)n2nc(-c3cccnc3Nc3ccc(Cl)cc3Cl)nc21 | 49 | inactive | 47 | 16 | Active | 0 | inactive | 20 | inactive | 11 | 7 | 62 | inactive | inactive | 3 | Active | inactive | inactive | inactive | 27 | inhibition (HL-60 [6]): Active; selectivity ratio [15]: > 156; inhibition of growth at 10 µM (A549): 15%; inhibition (HL-60 [16]): inactive; inhibition (HL-60 [17]): inactive; IC50 (CV-1): > 100 µM; inhibition of growth at 10 µM (SiHa [18]): 13%; IC50 (HL-60 [19]): 0.64 µM; Activity (HL-60 [20]): Active; Activity (HL-60 [21]): inactive; Activity (HL-60 [22]): inactive; IC50 (SiHa [23]): > 50 µM; Activity (HL-60 [24]): 13%; inhibition of growth at 10 µM (OVCAR-5): 23% |
| COc1ccc(Nc2ncccc2C(=O)Nc2nc3ccc([N+](=O)[O-])cc3s2)cc1 | 59 | 44% | 55 | 64 | Active | 5 | inactive | 22 | inactive | 32 | 7 | 64 | inactive | inactive | 3 | Active | inactive | inactive | inactive | 47 | selectivity ratio [15]: 14; inhibition of growth at 10 µM (A549): 3%; inhibition (HL-60 [16]): inactive; inhibition (HL-60 [17]): inactive; IC50 (CV-1): 10 µM; inhibition of growth at 10 µM (SiHa [18]): 66%; IC50 (HL-60 [19]): 0.7 µM; Activity (HL-60 [20]): Active; Activity (HL-60 [21]): inactive; Activity (HL-60 [22]): inactive; IC50 (SiHa [23]): 28 µM; Activity (HL-60 [24]): 14%; inhibition of growth at 10 µM (OVCAR-5): 52% |
| O=C(Nc1nc2ccc([N+](=O)[O-])cc2s1)c1cccnc1Nc1ccc(Cl)cc1Cl | 2 | inactive | 48 | 50 | Active | 14 | inactive | 25 | inactive | 39 | 9 | 61 | inactive | inactive | 5 | Active | inactive | inactive | inactive | 75 | Activity (HL-60 [25]): Active; inhibition (HL-60 [6]): Active; inhibition of growth at 10 µM (A549): 19%; inhibition (HL-60 [16]): inactive; inhibition (HL-60 [17]): inactive; inhibition of growth at 10 µM (SiHa [18]): 35%; Activity (HL-60 [20]): Active; Activity (HL-60 [21]): inactive; Activity (HL-60 [22]): inactive; Activity (HL-60 [24]): 40%; inhibition of growth at 10 µM (OVCAR-5): 0% |
| O=C(Nc1nc2ccc([N+](=O)[O-])cc2s1)c1cccnc1Nc1ccccc1 | 63 | 31% | 45 | 48 | Active | 26 | inactive | 24 | inactive | 52 | 13 | 65 | inactive | inactive | 7 | Active | inactive | inactive | inactive | 66 | Activity (HL-60 [25]): Active; selectivity ratio [15]: 120; inhibition of growth at 10 µM (A549): 31%; inhibition (HL-60 [16]): inactive; inhibition (HL-60 [17]): inactive; IC50 (CV-1): 70 µM; inhibition of growth at 10 µM (SiHa [18]): 53%; IC50 (HL-60 [19]): 0.58 µM; Activity (HL-60 [20]): Active; Activity (HL-60 [21]): inactive; Activity (HL-60 [22]): inactive; IC50 (SiHa [23]): 28 µM; Activity (HL-60 [24]): 42%; inhibition of growth at 10 µM (OVCAR-5): 50% |
